14 compounds from ChEMBL document CHEMBL4049388, “Facile and efficient access to Androsten-17-(1',3',4')-pyrazoles and Androst-17β-(1',3',4')-pyrazoles via Vilsmeier reagents, and their antiproliferative activity evaluation in vitro” (Eur J Med Chem, 2017) can be followed below.

For orientation: IC50 means the concentration at which inhibition is half-maximal. High values mean lower potency, low ones higher potency.

Molecules are shown by their SMILES.

The nature of data set [1]: Cytotoxicity against human 293T cells assessed as growth inhibition at 10 uM after 72 hrs by SRB assay relative to control. Format: cell-based. Particulars: HEK-293T cells, read-out: GI. Put shortly:
(§1)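 SRB single-dose screen at 10 μM on 293T, A549, Hela and MCF-7 cells. Results reported as percent inhibitory ratio (mean ± SD).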
Background: In SRB staining, fixed cells bind dye roughly in proportion to their protein.

Data set [2] has as its system A549. Description: Cytotoxicity against human A549 cells assessed as growth inhibition at 10 uM after 72 hrs by SRB assay relative to control. The format is functional. Particulars: A549, 72 h, read-out: GI. Put shortly:
as §1

The test system of data set [3] is HeLa. Kind of data set: Cytotoxicity against human HeLa cells assessed as growth inhibition at 10 uM after 72 hrs by SRB assay relative to control. Format: functional. Particulars: read-out: GI. Put shortly:
as §1

Data set [4] deals with MCF7. Description: Cytotoxicity against human MCF7 cells assessed as growth inhibition at 10 uM after 72 hrs by SRB assay relative to control. The following applies: MCF7, 72 h, read-out: GI. The format is functional. A digest of the protocol:
as §1

The subject of data set [5] is HEK-293T. Kind of data set: Cytotoxicity against human 293T cells after 72 hrs by SRB assay. Format: cell-based. Put shortly:
(§2)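 SRB assay on 293T, A549, Hela and MCF-7 cells, with cisplatin as reference control. IC50 calculated for each compound from triplicate assays.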

Data set [6] relates to A549. Description: Cytotoxicity against human A549 cells after 72 hrs by SRB assay. Format: functional, cell-based. Particulars: A549, 72 h. Put shortly: as §2
The subject of data set [7] is HeLa. Kind of data set: Cytotoxicity against human HeLa cells after 72 hrs by SRB assay. The format is functional, cell-based. Put shortly:
as §2

Data set [8] has as its system MCF7. Description: Cytotoxicity against human MCF7 cells after 72 hrs by SRB assay. Particulars: MCF7, 72 h. Format: functional, cell-based. Put shortly: as §2

Regarding `CC(C)NCc1cn(-c2ccccc2)nc1C1=CC[C@H]2[C@@H]3CC=C4C[C@@H](O)CC[C@]4(C)[C@H]3CC[C@]12C`, the inhibition at 72 h, 10 µM in data set [1] turned out to be 94.7%. Besides, the inhibition of growth at 10 µM in data set [2] was 93.3%; in data set [3], 92.4%; in data set [4] it was 92.1%. Besides, the IC50 in data set [5] stood at 7.51 µM; in data set [6], 2.87 µM; in data set [7], 3.49 µM; in data set [8], 6.36 µM.

Consider `CNCc1cn(-c2ccccc2)nc1C1=CC[C@H]2[C@@H]3CC=C4C[C@@H](O)CC[C@]4(C)[C@H]3CC[C@]12C`, for which the inhibition at 72 h, 10 µM in data set [1] came to 91.6%. Besides, the inhibition of growth at 10 µM in data set [2] was 82.1%; in data set [3], 90.5%; in data set [4], 81.1%. Further, the IC50 stood at 2.11 µM in data set [5], 3.68 µM in data set [6], 3.86 µM in data set [7] and 6.91 µM in data set [8].

On to `C[C@]12CC[C@H](O)CC1=CC[C@@H]1[C@@H]2CC[C@]2(C)C(c3nn(-c4ccccc4)cc3CNCc3ccccc3)=CC[C@@H]12`, for which the inhibition at 72 h, 10 µM in data set [1] is 50.7%. Moreover, the inhibition of growth at 10 µM is below 10% in data set [2], below 10% in data set [3] and 25.4% in data set [4].

As for `CCCNCc1cn(-c2ccccc2)nc1[C@H]1CC[C@H]2[C@@H]3CCC4C[C@@H](O)CC[C@]4(C)[C@H]3CC[C@]12C` (stereo partly drawn), the inhibition at 72 h, 10 µM in data set [1] was 91.9%. Also, the inhibition of growth at 10 µM in data set [2] came to 91.5%; in data set [3] it was 90.3%; in data set [4] it was 88.6%. The IC50 in data set [5] amounted to 0.62 µM; in data set [6] it was 6.02 µM; in data set [7], 1.98 µM; in data set [8], 4.84 µM.

With `C[C@]12CC[C@H]3[C@@H](CCC4C[C@@H](O)CC[C@@]43C)[C@@H]1CC[C@@H]2c1nn(-c2ccccc2)cc1CNCc1ccccc1` (stereo partly drawn), the inhibition at 72 h, 10 µM in data set [1] amounted to 60.8%. In addition, the inhibition of growth at 10 µM in data set [2] came to 56.5%; in data set [3] it was 48.3%; in data set [4], 44.4%.

In the case of `COc1ccccc1NCc1cn(-c2ccccc2)nc1C1=CC[C@H]2[C@@H]3CC=C4C[C@@H](O)CC[C@]4(C)[C@H]3CC[C@]12C`, the inhibition at 72 h, 10 µM in data set [1] was below 10%. Also, the inhibition of growth at 10 µM in data set [2] is below 10%; in data set [3], below 10%; in data set [4], 18.1%.

For `CCNCc1cn(-c2ccccc2)nc1[C@H]1CC[C@H]2[C@@H]3CCC4C[C@@H](O)CC[C@]4(C)[C@H]3CC[C@]12C` (stereo partly drawn), the inhibition at 72 h, 10 µM in data set [1] is 91.2%. Besides, the figures for the inhibition of growth at 10 µM in data set [2], in data set [3] and in data set [4] were 92.4%, 88.4% and 88.9%, respectively. The IC50 in data set [5] was determined as 5.29 µM; in data set [6], 6.35 µM; in data set [7] it was 3.28 µM; in data set [8] it was 3.92 µM.

For `C[C@]12CC[C@H]3[C@@H](CCC4C[C@@H](O)CC[C@@]43C)[C@@H]1CC[C@@H]2c1nn(-c2ccccc2)cc1CNc1ccccc1` (stereo partly drawn), the inhibition at 72 h, 10 µM in data set [1] was determined as 12.5%. The inhibition of growth at 10 µM in data set [2] is below 10%; in data set [3], below 10%; in data set [4], 16.9%.

With `C[C@]12CC[C@H](O)C[C@@H]1CC[C@@H]1[C@@H]2CC[C@]2(C)[C@@H](c3nn(-c4ccccc4)cc3CO)CC[C@@H]12`, in data set [1], the inhibition at 72 h, 10 µM came out at 18.5%. Further, the inhibition of growth at 10 µM in data set [2] was below 10%; in data set [3] it was below 10%; in data set [4] it was 27.8%.

As for `CNCc1cn(-c2ccccc2)nc1[C@H]1CC[C@H]2[C@@H]3CCC4C[C@@H](O)CC[C@]4(C)[C@H]3CC[C@]12C` (stereo partly drawn), in data set [1], the inhibition at 72 h, 10 µM stood at 79.2%. For the same compound, the inhibition of growth at 10 µM is below 10% in data set [2], 41.3% in data set [3] and 45.9% in data set [4].

As to `CC(C)NCc1cn(-c2ccccc2)nc1[C@H]1CC[C@H]2[C@@H]3CCC4C[C@@H](O)CC[C@]4(C)[C@H]3CC[C@]12C` (stereo partly drawn), the inhibition at 72 h, 10 µM in data set [1] was determined as 87.4%. The inhibition of growth at 10 µM in data set [2] turned out to be 30.6%; in data set [3], 74.1%; in data set [4], 70.8%. Moreover, the IC50 in data set [5] is 1.03 µM; in data set [7] it was 1.98 µM; in data set [8], 7.45 µM.

Consider `CCCNCc1cn(-c2ccccc2)nc1C1=CC[C@H]2[C@@H]3CC=C4C[C@@H](O)CC[C@]4(C)[C@H]3CC[C@]12C`, for which, in data set [1], the inhibition at 72 h, 10 µM is 93.7%. In addition, the values for the inhibition of growth at 10 µM in data set [2], in data set [3] and in data set [4] were 91.2%, 93.5% and 90.7%, respectively. Moreover, the half-inhibitory concentration (IC50) in data set [5] is 7.25 µM; in data set [6] it was 1.57 µM; in data set [7], 3.61 µM; in data set [8], 4.29 µM.

Consider `CCCCNCc1cn(-c2ccccc2)nc1[C@H]1CC[C@H]2[C@@H]3CCC4C[C@@H](O)CC[C@]4(C)[C@H]3CC[C@]12C` (stereo partly drawn), for which the inhibition at 72 h, 10 µM in data set [1] was below 10%. In addition, the inhibition of growth at 10 µM in data set [2] was below 10%; in data set [3], 29.3%; in data set [4], 21.9%.

Take `CCCCNCc1cn(-c2ccccc2)nc1C1=CC[C@H]2[C@@H]3CC=C4C[C@@H](O)CC[C@]4(C)[C@H]3CC[C@]12C`: the inhibition at 72 h, 10 µM in data set [1] came out at 95.1%. Also, the inhibition of growth at 10 µM in data set [2] stood at 92.9%; in data set [3] it was 92.6%; in data set [4], 93.7%. For the same compound, the IC50 is 2.63 µM in data set [5], 1.93 µM in data set [6], 3.37 µM in data set [7] and 3.18 µM in data set [8].
